Out of some 190,000 compounds screened, about 1,300 (0.68%) were called active.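 How the source made its calls: active means primary screen inhibition at 20 µM above a set limit (cut at about 50% in these data); inactive means the rest.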 Only a selection was taken, and actives are over-represented in it overall.

The test system of this test is diaphorase (Clostridium kluyveri). The test is described as follows: compounds blocking diaphorase resazurin reduction – biochemical, uHTS, resorufin fluorescence, counter-screen for diaphorase-coupled primary assays, primary screen (AID 1217).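 Further: plate controls were DMSO with full reaction for no effect and wells lacking NADH for full effect.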 As to conditions: diaphorase resazurin-to-resorufin fluorescence, NADH, 16 min; at 20 µM; stronger effect = higher value; bacterial (C. kluyveri) enzyme, not human. The essentials: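 Test system: Clostridium kluyveri diaphorase enzyme / Quantity: diaphorase at 0.14 U/mL in enzyme working solution / Incubation: 16-min room-temperature incubation before reading / Benchmarks: NADH-free wells as positive control, DMSO-only neutral wells / Signal: resorufin fluorescence 544/590 nm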
(In general: Alamar Blue is a resazurin reagent that responds to reducing activity.)
Usually inhibition stands for the relative decrease from the control value, in per cent. `C/C(O)=C\c1nc(=O)c2c(C)cc(C)nc2n1-c1ccccc1`: the inhibition was 13.4% (inactive).
Take `CN1CCN(C(=O)C2=C[C@H](c3ccc4c(c3)OCO4)C[C@H](OCc3ccc(CO)cc3)O2)CC1`: the inhibition is 5.9% (inactive).
The figure for `COc1ccc(C[C@H]2CN3C(=NC[C@H]3C)N2CCNC(=O)CCC2CCCCC2)cc1` is 0.9% (inactive); for `Oc1c(CN2CCN(c3ccc(F)cc3)CC2)cc(Cl)c2cccnc12` it is 14.9% (inactive).
The figure for `O=C(CN1CCOCC1)Nc1c(-c2ccccc2)c2cc(Br)ccc2[nH]c1=O` is 12.8% (inactive); for `S=C(Cc1ccc(Cl)cc1)N1CCOCC1` it is -0.3% (inactive); for `Cc1ccc(N(C(=O)Cc2cccs2)C2C=CS(=O)(=O)C2)cc1Cl` (stereo not given) it is 12.1% (inactive).
The same measure for `CCOc1cccc(C(=O)Nc2cccnc2)c1`: -6.7% (inactive); for `N#C/C(=C\C1=C(N2CCOCC2)C(=C\c2ccccc2)/CC1)C(=O)Nc1ccccc1F`: 28.4% (inactive); for `CN(c1ccc(C(=O)NCc2ccccn2)cc1)S(C)(=O)=O`: 5.3% (inactive).
As for `Cc1cccc(NC(=S)NCCc2ccc(F)cc2)c1C`, the inhibition is 1.1% (inactive).
On to `Cc1cc(C)c2c(n1)sc1c(=O)n(-c3ccccc3)c(=O)[nH]c12`, for which the inhibition was 59.3% (active).
For the molecule `S=C(Nc1ccc2c(c1)OCO2)N1CCCC1`, the inhibition was 3.4% (inactive).
The same measure for `CCCCNC(=O)c1ccc(-n2c(=S)[nH]c3ccccc3c2=O)cc1`: 6.2% (inactive); for `CCOc1cc(/C=N/NC(=O)c2ccc(CSc3nncn3C)cc2)ccc1OCC(=O)N1CCOCC1`: -14% (inactive).
The same measure for `COc1ccc(CS(=O)/C(Cl)=C(/Cl)C(=O)Nc2ccc(OC)nc2)cc1` (stereo not given): 1% (inactive).
With `CCOc1ccc(CN2CCCN(C)CC2)cc1`, the inhibition is 76.8% (active).
The figure for `CC(C)Oc1ccc(CC(=O)NNC(=S)Nc2ccc(Br)cc2)cc1` is -0.6% (inactive); for `CCN(CC)c1ccc(C(=O)N/N=C/c2ccc(N3CCOCC3)cc2)cc1` it is 14.2% (inactive).
In the case of `CCN(CC)c1ccc2cc(C(=O)O)c(=O)oc2c1`, the inhibition was 11.2% (inactive).
On to `CN(Cc1ccccc1)C(=O)COC(=O)c1ccccc1Nc1ccccc1`, for which the inhibition is 28.3% (inactive).
As for `CC(C)(C)SCCNC(=O)c1cccc([N+](=O)[O-])c1`, the inhibition is 1.8% (inactive).
The same measure for `O=[N+]([O-])c1cccc(-c2nnc3c4ccccc4c4ccccc4n23)c1`: 3.7% (inactive).
As for `COc1ccc(NC(=O)Nc2ccc3nc(C)c(C)nc3c2)cc1`, the inhibition was 13.6% (inactive).
For the molecule `Cc1csc(NC(=O)NC2(C(F)(F)F)Oc3ccccc3O2)n1`, the inhibition is 38.6% (inactive).
For the molecule `Cn1cnnc1SCc1nnc(-c2ccccc2Br)o1`, the inhibition is 4.8% (inactive).
Regarding `CC(C)N1CCC(N2CCN(Cc3cccnc3)CC2CCO)CC1` (stereo not given), the inhibition was -0.8% (inactive).
The same measure for `COc1ccc(CC(NC(C)=O)C(=O)NC2CCN(C(=O)c3ccc(OC)c(OC)c3)CC2)cc1OC` (stereo not given): 10.9% (inactive); for `CC(C)c1ccc(/C=C/C(=O)NNC(=O)c2cccnc2)cc1`: 6.9% (inactive).
Consider `COc1ccc(S(=O)(=O)Nc2ccc(O)c(Sc3nc4ccccc4s3)c2)cc1`, for which the inhibition was 24.7% (inactive).
The figure for `CN(C(=O)c1c(Cl)cnn1C)C12CC3CC(CC(C3)C1)C2` is 3.9% (inactive); for `Cc1ccc(-c2n[nH]c(=S)n2/N=C/c2cc3c(cc2[N+](=O)[O-])OCO3)cc1` it is 69.3% (active); for `O=C(O)c1cccc(S(=O)(=O)Nc2ccc(O)cc2Sc2nc3ccccc3s2)c1` it is 7.5% (inactive).
The same measure for `CC(=O)Nc1ccc(S(=O)(=O)NC(C)C(=O)OCC(=O)NC2CCCC2)cc1` (stereo not given): 6.2% (inactive); for `COc1ccccc1Oc1ccc(S(=O)(=O)Nc2cccnc2)cc1`: 9.6% (inactive); for `c1ccc(CSc2nnc(-c3ccco3)c(-c3ccco3)n2)cc1`: 52.9% (active).
For `Cc1nn(-c2ccccc2)c(C)c1C(=O)OCC(=O)NC(=O)NC1CCCCC1`, the inhibition is 57.3% (active).
The same measure for `CCOC(=O)N1CCN(C(c2cccnc2)c2ccc3cccnc3c2O)CC1` (stereo not given): 48.3% (inactive).
The same measure for `O=C(N/N=C/c1ccc(O)c(O)c1)C1c2ccccc2Oc2ccccc21`: 37.6% (inactive); for `COc1ccc(-c2csc(Nc3ccccn3)n2)cc1`: 10.1% (inactive).
The figure for `CCc1cccc(NC(=O)CCNS(=O)(=O)c2cccc3nonc23)c1` is 6.4% (inactive).
As to `CCc1ccc(N(CC(=O)Nc2sc3c(c2C(=O)OC)CCCC3)S(C)(=O)=O)cc1`, the inhibition was 28.6% (inactive).
The figure for `O=C(N/N=C/c1ccc2c(c1)OCO2)C(=O)N1CCCC1` is -1.9% (inactive); for `Cc1cc(C(=O)N/N=C/c2ccc(N3CCOCC3)cc2)c(C)o1` it is -7.7% (inactive).
The figure for `COCCn1nnnc1C(c1cc2ccc(OC)cc2[nH]c1=O)N1CCc2ccccc2C1` (stereo not given) is 52.1% (active); for `OC(COc1ccc(CN2CCSCC2)cc1)CN1CCCCC1` (stereo not given) it is 6.8% (inactive).
The same measure for `CCOc1ccc(-n2c(O)c(/C=N/c3ccnn3Cc3ccncc3)c3ccccc3c2=O)cc1`: -12.9% (inactive); for `COc1ccccc1C1=Nc2cccc3cccc(c23)N1`: 63.5% (active); for `COc1cc2c(cc1OC)C(=O)NCC(C)(C)O2`: -1.5% (inactive).
In the case of `COCCN(C(=O)CCC(=O)Nc1nccs1)C(C(=O)NC(C)(C)C)c1ccc(Cl)cc1` (stereo not given), the inhibition is 10.1% (inactive).
Take `Cc1nn(C)c(Oc2ccccc2)c1[N+](=O)[O-]`: the inhibition is 13.6% (inactive).
The figure for `O=C1OCC2=C1C(c1ccccc1)CC(=O)N2c1cccc(F)c1` (stereo not given) is -4.2% (inactive); for `COC(=O)C1CCN(C(=O)c2cc(=O)[nH]c3ccccc23)CC1` it is 6.4% (inactive); for `Cc1cccc(Oc2c([N+](=O)[O-])c(=O)n(C)c3ccccc23)c1` it is 94.1% (active).
The figure for `C[C@H](NC(=O)c1ccccc1Cl)C(=O)OCCOc1cccc(Cl)c1` is 11.2% (inactive).
The same measure for `C=CCOc1c(CNn2cn[nH]c2=S)cccc1OC`: 39.3% (inactive); for `CCN(CC)S(=O)(=O)c1cccc(-c2n[nH]c(=S)n2/N=C/c2ccc(C(=O)OC)cc2)c1`: 66.5% (active); for `CCOC(=O)C1(S(=O)(=O)c2ccccc2)CCN(Cc2ccccc2)CC1`: 16.8% (inactive).
As to `COc1ccc(-c2[nH]ncc2/C=N/NC(=O)c2cc(Br)ccc2O)c(OC)c1`, the inhibition is 8.8% (inactive).
The figure for `Oc1c(C=Nc2cccc3nsnc23)ccc2ccccc12` is 62.8% (active).
The same measure for `O=C(CCc1ccccc1)NNC(=O)c1ccc(Br)cc1`: -5.7% (inactive); for `N#Cc1c(-c2ccc(F)cc2)cc(C2CC2)nc1SCC(=O)c1cccs1`: 12.8% (inactive); for `CCN(CC)c1ccc(/C=N/Nc2nc(C)cc(C)n2)c(O)c1`: 42.2% (inactive).
As to `Cc1coc(C)c1C(=O)CC1(O)C(=O)N(C)c2ccc(Cl)cc21` (stereo not given), the inhibition was 51.4% (active).
The same measure for `CC(=O)NC1C(OCc2ccccc2)OC(COC(C)=O)C(OC(C)=O)C1OC(C)=O` (stereo not given): 9% (inactive); for `CC(C)(C)NC(=O)C(=O)NN=C1CCCCCCC1`: 3.8% (inactive); for `CN1CCN(CC(=O)Nc2cccc([N+](=O)[O-])c2)CC1`: 12% (inactive).
The figure for `CCCCCC(=O)NC(=S)NNC(=O)c1ccc([N+](=O)[O-])cc1` is 54.7% (active); for `COc1ccc2c(c1)C(C)=CC(C)(C)N2C(=O)CNCc1ccc2c(c1)OCO2` it is 34.2% (inactive).
The figure for `O=c1[nH]n2c(=O)c3c([nH]c2c1N=Nc1ccccc1)CCC3` is 20.3% (inactive).
As for `Cc1ccc(S(=O)(=O)N(C)C)cc1NC(=O)/C=C/c1cccs1`, the inhibition was 15.5% (inactive).
For the molecule `O=C(CN1C(=O)c2cccc3cccc1c23)Nc1ccccc1`, the inhibition is -6.4% (inactive).
The figure for `COCCNC(=O)Nc1ccc2nc(-c3ccco3)c(-c3ccco3)nc2c1` is 70.2% (active); for `O=C(CO/N=C/c1ccc(OC(F)F)cc1)NCc1ccc(F)cc1` it is 9.6% (inactive); for `CC1=C/C(=N\S(=O)(=O)c2ccccc2)C(C(C)C)=CC1=O` it is 21.7% (inactive).
The same measure for `CCOc1ccc(-n2c(O)c(/C=N/Nc3nnc(C)c(=O)[nH]3)c3ccccc3c2=O)cc1`: 89.8% (active); for `Cc1nc2ccccc2n1CC(=O)N/N=C/c1cccnc1`: 8.6% (inactive); for `O=C1CC(=O)Nc2cc(S(=O)(=O)N3CCN(c4cccc(C(F)(F)F)c4)CC3)ccc2N1`: 0.3% (inactive).
Regarding `CN(C)c1ccc(/C=N/Nc2cc(N3CCOCC3)nc(N3CCOCC3)n2)cc1`, the inhibition is 58% (active).
With `COC(=O)c1ccc(C(=O)OC)c(NC(=S)N2CCN(c3ccc(F)cc3)CC2)c1`, the inhibition was 11.5% (inactive).
The same measure for `C=CCN1C(=O)C(O)(CC(=O)c2ccc(Cl)cc2)c2ccccc21` (stereo not given): 20% (inactive); for `Cc1[nH]n(-c2ccccc2)c(=O)c1/C=N/NC(=O)c1ccoc1C`: 50.1% (active); for `O=C(COC(=O)/C=C/c1cccc(Cl)c1)NCCc1ccccc1`: 8% (inactive).
The figure for `O=C(Cn1nnc(-c2ccccc2)n1)NCc1ccc2c(c1)OCO2` is -5.8% (inactive); for `CC1CC1C(=O)OCC(=O)c1c(N)n(C)c(=O)n(C)c1=O` (stereo not given) it is -19.7% (inactive).
The same measure for `C=CCOc1cccc(CNn2cn[nH]c2=S)c1`: 14% (inactive); for `O=c1[nH]c(=S)[nH]c2[nH]c(=S)[nH]c12`: 87.4% (active).
Consider `Cc1ccc(/C=N\n2c(-c3ccccc3)n[nH]c2=S)s1`, for which the inhibition was 19.9% (inactive).
For the molecule `Cc1ccc(C)c(-n2cc(CN3CCN(C(=O)c4ncn[nH]4)CC3)c(-c3ccccc3)n2)c1`, the inhibition is 13.7% (inactive).
Regarding `COCCCNC(=S)NC(=O)c1ccc([N+](=O)[O-])cc1`, the inhibition is 9.4% (inactive).
The figure for `O=C(/C=C/c1ccc(F)cc1)NCCNC(=O)/C=C/c1ccc(F)cc1` is 3.6% (inactive).
The same measure for `Cc1ccc(-n2[nH]c(C)c(/C=N/NC(=O)c3cccc([N+](=O)[O-])c3)c2=O)cc1C`: 22% (inactive); for `Cc1ccc2[nH]c(=O)c(CC=C(Cl)Cl)c(C)c2c1`: 7.7% (inactive); for `COc1ccc(N2CCN(CCCNC(=O)C3CCN(S(=O)(=O)N4CCOCC4)CC3)CC2)cc1`: 0.3% (inactive).
The same measure for `O=C(/C=C/c1ccc(F)cc1)NC(=S)NNC(=O)c1cccnc1`: 67.6% (active).
